Laboratory results published in ChEMBL document CHEMBL3739411, “Cytotoxic Illudane Sesquiterpenes from the Fungus Granulobasidium vellereum (Ellis and Cragin) Jülich” (J Nat Prod, 2015).
One block for each molecule: values may come before it.

Columns and labels:
[1] = Drug level in phosphate buffer treated with (3S,7R)-Illudin M at pH 5.4 in presence of cysteine; assay type: physicochemical
Procedure, shortened: (§1)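 Compound was incubated with L-cysteine in 50 mM buffer at pH 5.4 at room temperature. The reaction was followed for 3 h by UV absorbance at 318 nm and by LC-HRESIMS (C18, 10−90% aqueous MeCN gradient). Reaction half-life was taken from the time course.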

[2] = Chemical reactivity of the compound in aqueous HCl assessed as reaction rate; assay type: physicochemical; details: buffer
Procedure, shortened: (§2)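 Compound dissolved in 2 M HCl at room temperature; reaction followed spectrophotometrically at 318 nm and by LC-HRESIMS. First-order rate constant k (min⁻¹) and t1/2 (min) derived from the decay.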

[3] = Half life of the compound in aqueous HCl; assay type: physicochemical; procedure, shortened: as §2
MT4 = assay: Cytotoxicity against human MT4 cells assessed as viable cells after 6 days by XTT assay; assay type: functional; details: MT4, 144 h
Procedure, shortened: (§3)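 Cells seeded at 2 × 10⁴ cells/well in 96-well plates; test substances added next day in duplicate. CC50 is the concentration giving 50% viability relative to untreated control cells. Positive control included.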

[4] = Cytotoxicity against human HuH7 cells assessed as viable cells after 6 days by XTT assay; assay type: functional; details: Huh-7, 144 h; procedure, shortened: as §3
[5] = Half life of the compound in phosphate buffer at pH 5.4 in presence of cysteine; assay type: ADME; details: phosphate buffer with cysteine
[6] = Drug level in phosphate buffer treated with (3S,7S)-Illudin M at pH 5.4 in presence of cysteine; assay type: physicochemical; procedure, shortened: as §1

Drug metabolism [1]: metabolite_detected
SMILES: Cc1c(O)c2c(c(C)c1CCO)[C@H](O)C(C)(C)[C@@H]2SC[C@H](N)C(=O)O

Drug metabolism [1]: metabolite_detected
SMILES: Cc1c(O)c2c(c(C)c1CCO)[C@H](O)C(C)(C)[C@H]2SC[C@H](N)C(=O)O

SMILES: CC1=C2C(=CC(C)(C)[C@@H]2O)C(=O)[C@](C)(O)C12CC2 [ILLUDIN M]
K [2]: 4.7 ×10⁻³ /min | half-life [3]: 147 min

SMILES: CC1=C2C(=CC(C)(C)[C@H]2O)C(=O)[C@@](C)(O)C12CC2
CC50 (MT4): 0.12 µM | K [2]: 4.1 ×10⁻³ /min | half-life [3]: 170 min | CC50 [4]: 1.3 µM | half-life [5]: 27 min

SMILES: CC1=C2C(=CC(C)(C)[C@@H]2O)C(=O)[C@@](C)(O)C12CC2
CC50 (MT4): 0.014 µM | K [2]: 12 ×10⁻³ /min | half-life [3]: 38 min | CC50 [4]: 0.38 µM | half-life [5]: 5.6 min

Drug metabolism [6]: metabolite_detected
SMILES: Cc1c(O)c2c(c(C)c1CCO)[C@@H](O)C(C)(C)[C@H]2SC[C@H](N)C(=O)O

SMILES: CC1=CC2=C[C@@](C)(CO)C[C@@H]2[C@@](C)(O)C12CC2
CC50 (MT4): > 400 µM | CC50 [4]: > 400 µM

SMILES: CC1=C2C(=C[C@@](C)(CO)[C@@H]2O)C(=O)[C@@](C)(O)C12CC2
CC50 (MT4): 0.023 µM | CC50 [4]: 0.098 µM

SMILES: COc1nc(N)nc2c1ncn2[C@@H]1O[C@H](COP(=O)(N[C@H](C)C(=O)OCC(C)(C)C)Oc2ccc3ccccc3c2)[C@@H](O)[C@@]1(C)O (stereo partly drawn)
CC50 (MT4): 3 µM | CC50 [4]: 3 µM

SMILES: CC1(C)C=C2C=C(CO)C3(CC3)[C@](C)(O)[C@H]2C1
CC50 (MT4): 110 µM | CC50 [4]: 240 µM
